Source: PubChem BioAssay (Sanford-Burnham Center for Chemical Genomics)
SENP7 block – SENP7 protease inhibitors, primary screen, biochemical, luminescence, uHTS. Sentrin-specific protease 7 (Homo sapiens), Q9BQF6. recombinant SENP7, Z-RLRGG-aminoluciferin luminescence, 40 min. inhibition, % at 5 µM. hit rate 1.5% among 330,000. AID 434973, 2010;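 active = inhibition above about 50% at the single test dose, limit read from the data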;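 also: plate controls were DMSO with enzyme for no effect and no enzyme buffer wells for full effect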
SENP8 block-1 – SENP8 protease inhibitors, primary screen, biochemical, luminescence; Sentrin-specific protease 8 (Homo sapiens), Q96LD8; purified SENP8, Z-RLRGG-aminoluciferin cleavage; inhibition, % at 10 µM; hit rate 1.2% among 330,000; AID 2540, 2010; in the data active = inhibition above about 50%
Target sequence (Q96LD8 whole entry, looked up): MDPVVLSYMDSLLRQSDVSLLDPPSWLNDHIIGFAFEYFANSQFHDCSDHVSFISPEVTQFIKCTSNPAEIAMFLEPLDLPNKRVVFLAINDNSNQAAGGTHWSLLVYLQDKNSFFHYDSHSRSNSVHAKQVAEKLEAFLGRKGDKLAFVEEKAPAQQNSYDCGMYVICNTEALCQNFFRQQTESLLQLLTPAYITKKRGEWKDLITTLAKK
SENP6 block – SENP6 protease inhibitors, primary screen, biochemical, luminescence, uHTS; Recombinant SENP6 catalytic domain, aminoluciferin luminescence; inhibition, % at 10 µM; hit rate 1.8% among 330,000;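 active = inhibition above about 50% at the single tested dose, limit read from the data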;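 also: plate controls were DMSO wells with enzyme for no effect and DMSO wells lacking enzyme for full effect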
Apaf1 inhib – inhibitors of human Apaf-1 apoptosome, primary screen, biochemical, DEVD-Rh110 fluorescence, uHTS | AID 489030, 2010 | hit rate 0.71% among 330,000 | reconstituted apoptosome caspase-3 activity | inhibition, % at 20 µM | Apoptotic protease-activating factor 1 (Homo sapiens), O14727; active = inhibition of at least 40% at 20 µM;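 also: plate controls were DMSO wells for no effect and DEVD-CHO caspase inhibitor wells for full effect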
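System – cell-free apoptosome with Apaf-1, procaspase-3 and caspase-9 · Buffer or medium – pH 7.5 Hepes buffer with CHAPS, BSA, DTT · Also added – cytochrome c with DEVD-Rh110 · Times – 30 min compound preincubation, 50 min activation, room temperature · Technique – Rh110 fluorescence intensity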
UBC13 polyUb – UBC13 polyubiquitin chain formation inhibitors, primary screen, biochemical, TR-FRET, uHTS | Ubiquitin-conjugating enzyme E2 N (Homo sapiens), P61088 | inhibition, % at 20 µM | hit rate 0.47% among 330,000 | AID 485273, 2010; in the data active = inhibition above about 45%, passing the limit was not always enough
Target sequence (P61088 whole entry, looked up): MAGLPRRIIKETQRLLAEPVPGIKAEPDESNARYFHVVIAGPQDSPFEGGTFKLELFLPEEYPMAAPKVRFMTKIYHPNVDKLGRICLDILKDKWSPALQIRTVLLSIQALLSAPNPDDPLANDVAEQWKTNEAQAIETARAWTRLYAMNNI
SENP8 block-2 – human SENP8 protease inhibitors, primary screen, biochemical, fluorescence, Nedd8 protein substrate, uHTS. recombinant SENP8. hit rate 0.64% among 360,000. inhibition, % at 20 µM. AID 602440, 2012; in the data active = inhibition mostly above about 40%, no sharp cut-off; inactive = mostly below about 27%
SENP8 conf – SENP8 protease inhibitors, retest, confirmation, biochemical, luminescence, single concentration | Recombinant SENP8, Z-RLRGG-aminoluciferin luminescence, 60 min | inhibition, % at 12.5 µM | shares compounds with SENP7 block | hit rate 40% among 6,200;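 active = mean inhibition across replicates above about 50%, limit read from the data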
SENP6 confirm – SENP6 protease inhibitors, confirmation, biochemical, luminescence, single concentration; shares compounds with SENP7 block; recombinant SENP6, Z-RLRGG-aminoluciferin luminescence; inhibition, % at 12.5 µM; hit rate 58% among 6,200; AID 488915, 2010
SENP7 confirm – SENP7 protease inhibitors, retest, confirmation, biochemical, luminescence, single concentration | shares compounds with SENP7 block | recombinant SENP7, Z-RLRGG-aminoluciferin luminescence, 40 min | inhibition, % at 12.5 µM | hit rate 69% among 6,200
Casp3 select – caspase-3 protease inhibitors, confirmation, selectivity assay for SENP inhibitor project, biochemical, single concentration. hit rate 60% among 6,200. shares compounds with SENP7 block. inhibition, % at 12.5 µM. purified caspase-3, Z-DEVD-aminoluciferin luminescence, 60 min;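 active = mean inhibition above about 50%, limit read from the data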;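 also: plate controls were enzyme with DMSO for no effect and wells without caspase-3 for full effect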
Target sequence (P42574 28-227 limits assumed): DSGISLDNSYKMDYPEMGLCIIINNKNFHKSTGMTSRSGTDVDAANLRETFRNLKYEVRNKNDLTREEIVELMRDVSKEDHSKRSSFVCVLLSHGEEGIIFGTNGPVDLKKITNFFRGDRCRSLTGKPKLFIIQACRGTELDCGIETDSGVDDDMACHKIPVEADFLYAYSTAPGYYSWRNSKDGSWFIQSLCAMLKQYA
SENP luc ctr – luminescence interference (SENP counter-screen); shares compounds with SENP7 block; Pre-incubated SENP8/Z-RLRGG-aminoluciferin, luciferase luminescence interference; inhibition, % at 12.5 µM; hit rate 39% among 6,200; AID 488919;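 active = mean inhibition above about 50% when retested at one dose, limit read from the data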;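 also: plate controls were DMSO wells with completed reaction for no effect and substrate without enzyme for full effect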
* hit, by the source's call; i = inactive; x = no result shown. This is a sample that favours compounds with a hit; in the whole collection about 3.1% have one here.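 The calls were made as follows, unless noted: active = mean inhibition above about 50% in the one-dose retest (limit read from the data); inactive = the rest.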

SMILES | SENP7 block | SENP8 block-1 | SENP6 block | Apaf1 inhib | UBC13 polyUb | SENP8 block-2 | SENP8 conf | SENP6 confirm | SENP7 confirm | Casp3 select | SENP luc ctr
CC1CN=C(NS(=O)(=O)c2ccccc2)N1 (stereo not drawn) | x | x | x | x | x | 14.3 | x | x | x | x | x
Nc1c(C(=O)NCc2ccccc2)c2nc3ccccc3nc2n1-c1ccc2c(c1)OCO2 | -2.9 | 30.4 | 67.6* | 18.1 | -41.6 | -260.7 | 11.2 | 12.0 | -2.8 | 3.3 | -0.5
O=C(c1ccc2c(c1)OCO2)[C@@H]1[C@@H]2C(=O)N(C3CCCCC3)C(=O)[C@@H]2C2c3ccccc3C=CN21 (stereo partly drawn) | x | x | x | x | x | -22.3 | x | x | x | x | x
COc1cc(-c2nc3ccccc3s2)ccc1O | 88.7* | 94.1* | 94.2* | 7.7 | -30.0 | -272.1 | 95.3* | 95.9* | 101.5* | 87.6* | 94.7*
Cc1nnc(NCc2ccco2)s1 | 10.8 | -1.8 | 5.1 | 3.5 | -0.9 | 18.8 | x | x | x | x | x
Cc1ccc(O)c(-c2cc3ccccc3[nH]2)c1 | 53.1* | 48.9 | 70.8* | 15.3 | 9.3 | -274.0 | 61.5* | 62.1* | 82.6* | 15.7 | 71.0*
O=C(Nc1nc2c(Cl)cccc2s1)c1ccc(Br)o1 | 1.6 | -2.5 | -1.6 | -0.6 | -14.6 | -154.7 | x | x | x | x | x
c1cn2c(-c3ccc(N4CCOCC4)cc3)cncc2n1 | x | x | x | x | x | i | x | x | x | x | x
Cc1sc(NC(=O)/C=C/c2ccc(C(C)C)cc2)c(C#N)c1C | 8.7 | -3.0 | -3.7 | 3.6 | 0.4 | -70.8 | x | x | x | x | x
Cc1cc(COc2ccccc2)oc1C(=O)O | 99.7* | 97.4* | 95.2* | -6.7 | -4.4 | 20.7 | 98.7* | 99.6* | 102.8* | 88.5* | 98.0*
C(=N\Nc1ccccc1)/c1nc2ccccc2s1 | 75.4* | 58.5* | 36.0 | -4.5 | -5.2 | 6.1 | -18.5 | 12.4 | 82.1* | 28.0 | -4.1
Cc1ccc(NC(=O)c2scc3c2CCCC3)cc1 | 85.2* | 1.6 | 91.2* | -0.4 | -2.7 | 7.6 | -10.5 | -7.1 | 19.3 | 7.7 | 31.2
CCCN1C(=O)c2ccc(C(=O)Nc3cc(C)ccc3O)cc2C1=O | 97.2* | 51.0* | -24.7 | 3.9 | -20.0 | 11.8 | -21.9 | 20.4 | 51.6* | 50.1* | 0.8
O=C(Nc1cccc([N+](=O)[O-])c1)c1ccc(CSc2ccccc2)cc1 | 13.9 | 4.8 | -3.7 | -1.8 | 8.9 | 8.6 | x | x | x | x | x
COc1cc(/C=C/CNC[C@H]2O[C@@H](n3cnc4c(=O)[nH]c(N)nc43)[C@H](O)[C@@H]2O)ccc1O | x | x | x | x | x | 27.0 | x | x | x | x | x
Nc1sc(Cc2ccccc2)cc1C(=O)c1c(-c2ccccc2)[nH]c2ccccc12 | x | x | x | x | x | -330.4 | x | x | x | x | x
CCOC(=O)Cn1nc(C)n(-c2ccc(C)cc2)c1=O | 101.1* | 7.0 | -3.0 | 1.2 | 2.6 | 5.4 | 2.9 | 1.4 | -1.2 | 0.4 | -1.1
CCN(CC)c1ccc(/C=N/NC(=O)c2ccco2)c(O)c1 | 63.2* | 29.9 | 58.8* | 2.6 | -23.1 | -450.0 | 37.2 | 59.4* | 86.3* | 60.0* | 64.6*
CC1(C(=O)Nc2cccc3ccccc23)CCN1C(=O)Cc1ccc(Cl)cc1Cl (stereo not drawn) | x | x | x | x | x | 13.1 | x | x | x | x | x
CCCCn1nnnc1C(c1cc2ccccc2o1)N1CCN(c2ncccc2C#N)CC1 (stereo not drawn) | x | x | x | x | x | -113.0 | x | x | x | x | x
CCCCC(=O)OCc1nc2ccccc2s1 | 0.8 | -12.5 | 11.3 | 1.4 | 6.6 | -8.3 | x | x | x | x | x
O=C(NCCN1CCOCC1)C1CCC(CNS(=O)(=O)c2ccc(Cl)cc2)CC1 (stereo not drawn) | 59.6* | -51.8 | 10.3 | -1.4 | 3.9 | 7.0 | 0.7 | -2.3 | -2.9 | -2.9 | -2.1
c1ccc2c(c1)C1=NCCN1c1ccccc1-2 | x | x | x | x | x | -481.6 | x | x | x | x | x
O=C1N/C(=C\c2nc3ccccc3s2)c2ccccc21 | 98.3* | 84.1* | 91.9* | 9.3 | 17.6 | x | 32.8 | 42.1 | 34.1 | 37.4 | 6.0
CCOC(=O)c1ccc(NCc2nc3ccccc3n2C)cc1 | 79.1* | 61.1* | 46.4 | 5.4 | -4.8 | 8.7 | 82.1* | 83.2* | 95.9* | 86.2* | 83.2*
SMILES | SENP7 block | SENP8 block-1 | SENP6 block | Apaf1 inhib | UBC13 polyUb | SENP8 block-2 | SENP8 conf | SENP6 confirm | SENP7 confirm | Casp3 select | SENP luc ctr
O=C1c2ccccc2C(=O)N1CCOc1ccccc1Cl | 59.0* | 37.4 | 51.5* | 10.4 | 3.7 | 8.9 | 31.7 | 47.9 | 78.4* | 47.3 | 56.5*
CC1CCc2c(sc(NC(=O)c3cccs3)c2C(=O)O)C1 (stereo not drawn) | -3.9 | 76.3* | 88.4* | 1.2 | -1.4 | -28.3 | 85.6* | 86.2* | 91.9* | 65.5* | 86.1*
O=C1NC[C@@H](CCCCN2C[C@H](Cc3ccc(O)cc3)N(CCc3ccccc3)C(=O)C2=O)N(CCc2ccc(O)cc2)C1=O | x | x | x | x | x | 13.0 | x | x | x | x | x
CCC(=O)N(c1ccc(F)cc1)C1C=CS(=O)(=O)C1 (stereo not drawn) | 95.4* | -22.1 | 6.0 | 4.6 | 7.6 | 8.3 | 4.1 | 3.6 | -0.3 | -0.5 | -0.6
Clc1ccc(SCc2cn3ccsc3n2)cc1 | 14.2 | -8.9 | 14.4 | 10.3 | 5.9 | 18.3 | x | x | x | x | x
CCOc1ccc2nc(NC(=O)Cc3cccs3)sc2c1 | 47.5 | 25.8 | 64.4* | 12.3 | 17.7 | 0.0 | 57.3* | 54.4* | 80.3* | 31.5 | 14.1
Cc1c(NC(=O)COc2cccc(Br)c2)c(=O)n(-c2ccccc2)n1C | -11.5 | -4.9 | -11.8 | 6.8 | -1.8 | 6.2 | x | x | x | x | x
O=C(NC1CCCCC1)C(CCc1ccccc1)N1CCc2ccccc2C1 (stereo not drawn) | x | x | x | x | x | 17.3 | x | x | x | x | x
COc1ccc(NC(=O)c2ccc(Cn3cc(Cl)cn3)cc2)cc1 | -1.8 | -4.5 | -8.5 | 0.3 | 15.0 | 6.0 | x | x | x | x | x
Oc1ccc(-c2cn3cc(C(F)(F)F)ccc3n2)cc1 | 23.3 | 26.2 | 54.8* | 6.9 | 12.1 | -326.2 | 57.5* | 52.3* | 82.9* | 60.4* | 65.1*
O=C(c1cccc(S(=O)(=O)N2CCOCC2)c1)N1CCCC(C(F)(F)F)C1 (stereo not drawn) | -13.0 | -5.9 | -5.7 | 2.2 | 0.6 | 3.9 | x | x | x | x | x
Cc1nn(C)c(=O)n1-c1ccc(OCc2ccccc2)cc1 | 75.8* | 41.3 | 73.5* | -3.0 | -2.5 | 20.2 | 55.0* | 55.5* | 85.9* | 89.6* | 69.4*
